TPT1 inh: Candida albicans TPT1 enzyme inhibitors, primary screen, biochemical, fluorescence polarization; recombinant caTPT1, FP RNA substrate dephosphorylation; inhibition, % at 5 µM; 0.81% of 300,000 active;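 active = inhibition above the mean of all tested compounds plus 3 SD, set per screening campaign, cut at about 24% in these data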;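 also: plate controls were DMSO alone for no effect and ferristatin control at 100 nM for full effect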
IDE act: human IDE activators in live cells, primary screen, fluorescence polarization, HEK cells, FAbeta-B substrate; AID 493087, 2011; FAbeta-B cleavage; 0% vehicle, 100% cell-free pure enzyme wells; 0.073% of 340,000 active; Insulin-degrading enzyme (Homo sapiens), P14735; activation, % at 5.96 µM;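 active = activation above the mean of all tested compounds plus 3 SD, set per screening campaign, cut at about 17% in these data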
Tb MetRS inh: T. brucei MetRS inhibitors, primary screen, biochemical, luminescence; purified T. brucei MetRS, ATP depletion, Kinase-Glo luminescence; methionyl-tRNA synthetase (Trypanosoma brucei brucei); inhibition, % at 11.9 µM; 0.4% of 360,000 active;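 active = inhibition above a per-plate cutoff of the control wells' mean inhibition plus 3 SD, cut at about 5.5% in these data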;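 also: 0% = DMSO wells median and 100% = median of wells with control inhibitor compound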
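assay system = parasite MetRS enzyme | timing = 15 min preincubation, 2 h reaction, all 25 °C | evaluation = percent inhibition relative to median high and low control wells | medium = HEPES buffer containing pyrophosphatase, BSA, spermine, DTT | compound = single dose, 11.9 µM final nominal, 0.9% final DMSO | detection = Kinase-Glo luminescence, ATP depletion format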
HNF4A DNA FP: change in binding of human HNF4A to DNA, primary screen, biochemical, fluorescence polarization, FITC-DNA. 1 h. activity change, % at 10 µM. 0.3% of 360,000 active. AID 1224865, 2016; in the data active = activity change above about 30%, passing the limit was not always enough
CSN inh: inhibitors of CSN-mediated cullin deneddylation, primary screen, biochemical, fluorescence polarization, uHTS; COP9 signalosome complex subunit 5 (Homo sapiens), Q92905; Purified CSN, SCF-Nedd8-OG deneddylation; inhibition, % at 12.5 µM; 0.38% of 360,000 active; AID 651999, 2013;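 active = pattern-corrected inhibition above about 35%, with an unprinted fluorescence ratio check between 0.5 and 1.5, limit read from the data, passing the limit was not always enough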;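 also: 0% = enzyme with substrate and 100% = substrate without enzyme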
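Test system: purified human Csn5 enzyme expressed in HEK293T cells. Amount: 0.24 nM enzyme. Reagent: SCFSkp2-Nedd8OG substrate at 10 nM final. Schedule: 90 min incubation of compound, enzyme and substrate at room temperature. Detection: fluorescence polarization. Read-out: % inhibition of substrate cleavage by Csn5.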
IDE cell inh: human IDE inhibitors in live cells, primary screen, fluorescence polarization, HEK cells, FAbetaB substrate; FAbetaB cleavage; inhibition, % at 5.59 µM; Insulin-degrading enzyme (Homo sapiens), P14735; 0.41% of 320,000 active;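 active = percent inhibition above the average of all tested compounds plus 3 SD, set per screening campaign, cut at about 16% in these data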;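 also: IDE supplied by intact live HEK cells; FP after avidin binding of uncleaved biotin substrate so inhibition keeps polarization high; 0% = DMSO wells and 100% = 60 µM reference IDE inhibitor Ii1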
caTPT1 confirm: Candida albicans TPT1 inhibitors, confirmation, biochemical, fluorescence polarization, triplicate; shares compounds with TPT1 inh; recombinant caTPT1, RNase T1 coupled; inhibition, % at 5 µM; 74% of 2,400 active; AID 2149, 2009;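 active = inhibition above the primary screen limit, the mean inhibition of all tested compounds plus 3 SD, cut at about 25% in these data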
RNase T1 inh: RNase T1 inhibitors, counter-screen for TPT1 inhibitor project, biochemical, fluorescence polarization. shares compounds with TPT1 inh. RNase T1 cleavage, 1536-well. inhibition, % at 5 µM. 83% of 2,400 active. AID 2153, 2009;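 active = inhibition above the solvent-only control well mean plus 3 SD, limit set per screening run, cut at about 23% in these data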;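 also: plate controls were DMSO wells with enzyme for no effect and wells without RNase T1 for full effect; inhibitors block cleavage so intact labeled substrate keeps polarization high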
IDE inh confirm: human IDE inhibitors in live cells, confirmation, fluorescence polarization, HEK cells, FAbetaB substrate; FAbetaB cleavage; 51% of 1,200 active; shares compounds with IDE cell inh; inhibition, % at 5.59 µM; AID 435028, 2010;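 active = mean inhibition across triplicate wells above the cutoff set by the earlier primary insulin-degrading enzyme screen, cut at about 16% in these data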;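 also: 0% = DMSO wells and 100% = 60 µM reference IDE inhibitor Ii1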
HEK cytotox: cytotoxicity in HEK cells, cytotoxicity control for IDE inhibitor project, cell-based, luminescence. inhibition, % at 5.59 µM. HEK293 cytotoxicity, ATP luminescence. AID 449730, 2010. 28% of 1,200 active. shares compounds with IDE cell inh; in the data active = inhibition above about 22%;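 also: 0% = vehicle wells and 100% = reference cytotoxic drug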
An asterisk follows results filed as active; nt = no result shown; + = active, no number. This is a sample that favours compounds with a hit; in the whole collection about 1.7% have one here.

SMILES	TPT1 inh	IDE act	Tb MetRS inh	HNF4A DNA FP	CSN inh	IDE cell inh	caTPT1 confirm	RNase T1 inh	IDE inh confirm	HEK cytotox
Cc1cc(N2CCOCC2)ccc1/C=C1/SC(=O)NC1=O	6.7	6.3	-1.2	1.4	-4.6	9.7	nt	nt	nt	nt
Cc1cc(N2CCCC2)ccc1/C=C1\NC(=S)N(C)C1=O	164.1*	-118.6	-0.1	152.7	141.5	79.2*	166.5*	153.6*	115.7*	16.0
Cc1cc(C)nc(NC(=O)/C=C/c2ccccc2Cl)n1	-0.2	3.2	-0.5	-0.5	0.1	-1.5	nt	nt	nt	nt
Cc1ccc(C2=NN(S(C)(=O)=O)C(c3cccs3)C2)cc1 (stereo not given)	-1.0	-8.6	-0.7	-7.5	-7.2	-1.2	nt	nt	nt	nt
CS(=O)(=O)Nc1ccccc1-c1ccc2nccn2c1	nt	nt	-0.2	-3.9	7.9	nt	nt	nt	nt	nt
COc1cc(C(C)=O)ccc1OCC(=O)Nc1ccc(C)c(S(=O)(=O)N2CCCCCC2)c1	nt	0.9	-0.2	0.0	-1.8	1.5	nt	nt	nt	nt
N#C/C(=C\c1ccc(N2CCOCC2)o1)c1nc2ccccc2[nH]1	181.9*	-150.7	-0.1	34.4	-20.8	20.0*	158.2*	144.0*	25.9*	29.2*
Cn1cc(/C=C/c2cc[n+](C)cc2)c2cc(Cl)ccc21	59.8*	-11.6	-1.3	93.0	0.1	38.2*	67.8*	70.2*	62.3*	80.9*
Cc1c(CCC(=O)O)c(=O)oc2cc3oc4c(c3cc12)CCCC4	-3.3	0.0	-1.1	-3.2	-0.8	1.5	nt	nt	nt	nt
COC(=O)c1sccc1N/N=C/c1cccc(Oc2ccccc2)c1	-2.8	2.4	-0.8	1.3	-1.1	2.6	nt	nt	nt	nt
N=C1/C(=C\c2coc3ccccc3c2=O)C(=O)N=C2SC(c3ccncc3)=NN12	79.0*	-35.3	0.4	52.2	70.2	42.4*	70.6*	84.2*	20.0*	5.8
CCN(CC)CCNc1ncnc2c1[nH]c1ccc(OC)cc12	-0.4	nt	nt	nt	nt	-0.6	nt	nt	nt	nt
CCN(CC)c1ccc2c(c1)OC(N)=C(C#N)C2c1cccnc1 (stereo not given)	71.5*	-28.2	0.4	78.0	71.4	49.2*	56.7*	64.5*	30.8*	70.0*
CC(C)c1ccc(NC(=O)c2ccccc2NC(=O)C2CCCCC2C(=O)O)cc1 (stereo not given)	nt	1.5	1.3	3.0	6.0	nt	nt	nt	nt	nt
N#C/C(=C\c1ccc(O)c(O)c1)C(=O)Nc1ccccc1	33.3*	-43.3	-0.5	3.8	4.9	25.6*	39.5*	48.2*	49.7*	9.6
O=C1/C(=C/c2ccc(N3CCCC3)cc2)NC(=S)N1C1CC1	162.2*	-89.3	-0.4	168.5	133.9	89.6*	168.9*	152.9*	119.9*	26.9*
Cn1cc(/C=C/c2cc[n+](C)cc2)c2cc(F)ccc21	40.3*	-24.8	-0.8	20.4	-73.7	31.3*	49.4*	55.9*	75.3*	77.5*
Cc1cccc(CC(=O)NCCS(=O)(=O)N2CCN(c3cccc(Cl)c3)CC2)c1	0.2	-1.1	-0.6	-1.9	-0.1	-3.0	nt	nt	nt	nt
CN(C)c1ccc(/C=C(\C#N)C(=O)Nc2nc3c(s2)CCN(Cc2ccccc2)C3)cc1	+	-27.6	-0.3	66.2	29.3	38.1*	131.8*	146.2*	57.8*	11.0
O=C(N/N=C/c1c(O)ccc2ccccc12)c1ccc(CO)nc1	82.5*	-27.4	-0.2	42.3*	28.8	26.6*	90.8*	93.3*	38.8*	73.4*
O=C(OCCN1C(=O)c2cccc3c(N4CCOCC4)ccc(c23)C1=O)c1cccc(Cl)c1	49.0*	nt	nt	nt	nt	91.2*	62.0*	69.8*	81.2*	38.3*
Cc1ccc(C=NNc2nc3c([nH]2)c(=O)n(C)c(=O)n3C)cc1	nt	-4.5	0.1	1.9	-0.5	nt	nt	nt	nt	nt
CCN1C(=O)/C(=C/C=C2/Sc3ccccc3N2CCO)SC1=S	39.7*	-16.6	-0.4	36.2*	30.2	20.1*	32.9*	45.5*	19.2*	19.8
CC(C)=C(C#N)c1nc2ccccc2s1	25.2*	-4.6	0.2	-0.7	-3.8	37.7*	7.5	8.7	-3.1	16.2
COc1ccc(C2C(C(C)=O)=C(C)N=c3s/c(=C\c4cc(C)n(C)c4C)c(=O)n32)c(OC)c1 (stereo not given)	131.7*	-38.5	0.0	142.8	101.2	116.2*	133.5*	127.3*	25.9*	9.9
O=C(OCC(=O)N1CCc2ccccc21)[C@@H]1CC(O)CN1S(=O)(=O)c1ccc(Cl)cc1 (stereo not given in full)	nt	2.7	0.4	4.4	-5.1	-4.2	nt	nt	nt	nt
COc1ccc(C(=O)c2sc3nc(C)cc(-c4cccs4)c3c2N)cc1	nt	-6.2	-0.2	29.6	10.1	nt	nt	nt	nt	nt
O=C(O)c1cc(S(=O)(=O)Nc2ccc3cn[nH]c3c2)ccc1O	nt	-0.6	-0.1	-1.6	-3.5	1.9	nt	nt	nt	nt
Cn1cc(C=O)c2cc(F)ccc21	-1.9	2.6	-0.2	-2.4	-9.5	-0.4	nt	nt	nt	nt
Cc1cccc(C)c1NC(=O)C1(C)CN(S(C)(=O)=O)CC(=O)N1Cc1cccc(F)c1 (stereo not given)	nt	nt	-0.7	-0.7	1.0	nt	nt	nt	nt	nt
